Measurements as given in ChEMBL document CHEMBL4689842, “EUbOPEN Chemogenomics Library wave 1” (2021).

Legend:
Fibroblast = assay: Multiplex assay against human fibroblast; assay type: toxicity, cell-based; conditions: 48 h
In short: (§1)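 Per cents of healthy-nucleus cells form the tubulin, mitochondrial-mass and membrane-permeability phenotype values. Live cells were stained at seeding with Hoechst33342, BioTracker Green Microtubule Cytoskeleton Dye, MitoTracker Red and Annexin V Alexa Fluor 680. After compound addition they were imaged on a CQ1 microscope at 37°C and 5% CO2, and CellPathfinder machine-learning gating split them into Hoechst high-intensity objects or normal cells, normal cells into healthy, pyknosed or fragmented nuclei, and pyknosed cells into mitotic or apoptotic.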

HEK-293T = assay: Multiplex assay against HEK293T; assay type: toxicity, cell-based; conditions: human; in short: as §1
[1] = 1 µM, compound concentration 1 uM, replicate 2
[2] = 10 µM, compound concentration 10 uM, replicate 1
[3] = 10 µM, compound concentration 10 uM, replicate 2
[4] = 12 h, 1 µM, compound concentration 1 uM, replicate 1
[5] = 12 h, 1 µM, compound concentration 1 uM, replicate 2
[6] = 12 h, 10 µM, compound concentration 10 uM, replicate 1
[7] = 12 h, 10 µM, compound concentration 10 uM, replicate 2
[8] = 24 h, 1 µM, compound concentration 1 uM, replicate 1
[9] = 24 h, 1 µM, compound concentration 1 uM, replicate 2
[10] = 24 h, 10 µM, compound concentration 10 uM, replicate 1
[11] = 24 h, 10 µM, compound concentration 10 uM, replicate 2
[12] = 48 h, 1 µM, compound concentration 1 uM, replicate 1
[13] = 48 h, 1 µM, compound concentration 1 uM, replicate 2
[14] = 48 h, 10 µM, compound concentration 10 uM, replicate 1
[15] = 48 h, 10 µM, compound concentration 10 uM, replicate 2

## CC(C)C[C@H](NC(=O)[C@H](Cc1ccccc1)NC(=O)CNC(=O)CNC(=O)[C@@H](N)Cc1ccc(O)cc1)C(=O)O [ENKEPHALIN]
Fibroblast; 1 µM, compound concentration 1 uM, replicate 1
  Total Cell Count: 96
Fibroblast; [1]
  Population Apoptotic (%): 100%
  Population Healthy Nuclei (%): 73%
  Population Membrane Permeable-Phenotype (%): 22%
  Population Mitotic Cells (%): 0%
  Population Pyknosed Nuclei (%): 1%
  Total Cell Count: 81
Fibroblast; [2]
  Population Apoptotic (%): 35%
  Population Healthy Nuclei (%): 59%
  Population Membrane Permeable-Phenotype (%): 26%
  Population Mitotic Cells (%): 64%
  Population Pyknosed Nuclei (%): 12%
  Population Tubulin-Different-Phenotype (%): 31%
  Total Cell Count: 130
Fibroblast; [3]
  Population Healthy Nuclei (%): 76%
  Population Membrane Permeable-Phenotype (%): 18%
  Population Mitotic Cells (%): 0%
  Population Pyknosed Nuclei (%): 0%
  Population Tubulin-Different-Phenotype (%): 24%
  Total Cell Count: 118
HEK-293T; [4]
  Population Apoptotic (%): 45%
  Population Healthy Nuclei (%): 23%
  Population Mitochondria Different-Phenotype (%): 76%
  Population Mitotic Cells (%): 54%
  Population Pyknosed Nuclei (%): 60%
  Total Cell Count: 175
HEK-293T; [5]
  Population Apoptotic (%): 9%
  Population Healthy Nuclei (%): 50%
  Population Mitotic Cells (%): 90%
  Population Pyknosed Nuclei (%): 43%
  Total Cell Count: 229
HEK-293T; [6]
  Population Apoptotic (%): 40%
  Population Healthy Nuclei (%): 32%
  Population Mitochondria Different-Phenotype (%): 84%
  Population Mitotic Cells (%): 60%
  Population Pyknosed Nuclei (%): 57%
  Total Cell Count: 230
HEK-293T; [7]
  Population Apoptotic (%): 9%
  Population Healthy Nuclei (%): 45%
  Population Mitotic Cells (%): 90%
  Population Pyknosed Nuclei (%): 50%
  Total Cell Count: 271
HEK-293T; [8]
  Population Healthy Nuclei (%): 21%
  Population Mitochondria Different-Phenotype (%): 41%
  Population Normal (%): 80%
  Population Pyknosed Nuclei (%): 60%
  Total Cell Count: 175
HEK-293T; [9]
  Population Apoptotic (%): 10%
  Population Healthy Nuclei (%): 66%
  Population Mitotic Cells (%): 89%
  Population Pyknosed Nuclei (%): 28%
  Total Cell Count: 294
HEK-293T; [10]
  Population Healthy Nuclei (%): 45%
  Population Hoechst High Intensity Objects (%): 14%
  Population Mitotic Cells (%): 51%
  Population Normal (%): 85%
  Population Pyknosed Nuclei (%): 45%
  Total Cell Count: 250
HEK-293T; [11]
  Population Apoptotic (%): 7%
  Population Healthy Nuclei (%): 71%
  Population Mitotic Cells (%): 92%
  Population Pyknosed Nuclei (%): 23%
  Total Cell Count: 374
HEK-293T; [12]
  Population Healthy Nuclei (%): 32%
  Population Hoechst High Intensity Objects (%): 25%
  Population Mitochondria Different-Phenotype (%): 26%
  Population Mitotic Cells (%): 51%
  Population Normal (%): 74%
  Population Pyknosed Nuclei (%): 46%
  Total Cell Count: 212
HEK-293T; [13]
  Population Apoptotic (%): 9%
  Population Healthy Nuclei (%): 82%
  Population Mitotic Cells (%): 90%
  Population Pyknosed Nuclei (%): 11%
  Total Cell Count: 546
HEK-293T; [14]
  Population Apoptotic (%): 40%
  Population Healthy Nuclei (%): 62%
  Population Mitochondria Different-Phenotype (%): 22%
  Population Mitotic Cells (%): 60%
  Population Pyknosed Nuclei (%): 27%
  Total Cell Count: 327
HEK-293T; [15]
  Population Apoptotic (%): 18%
  Population Healthy Nuclei (%): 85%
  Population Mitochondria Different-Phenotype (%): 4%
  Population Mitotic Cells (%): 82%
  Population Pyknosed Nuclei (%): 8%
  Total Cell Count: 620
